Measured values as given in ChEMBL document CHEMBL1154785, “Identification of critical ligand binding determinants in Mycobacterium tuberculosis adenosine-5'-phosphosulfate reductase” (J Med Chem, 2009).

Key:
[1] = Binding affinity to Mycobacterium tuberculosis adenosine-5'-phosphosulfate reductase assessed as S-sulfocysteine formation at pH 5.5 by single turnover method in absence of thioredoxin
[2] = Dissociation constant, pKa at pH 6 to 9.5; type: physicochemical
[3] = Dissociation constant, pKa in solution; type: physicochemical
[4] = Binding affinity to Mycobacterium tuberculosis adenosine-5'-phosphosulfate reductase assessed as S-sulfocysteine formation at pH 7.5 by single turnover method
[5] = Binding affinity to Mycobacterium tuberculosis adenosine-5'-phosphosulfate reductase assessed as S-sulfocysteine formation at pH 9 by single turnover method
[6] = Displacement of [35S]APS from Mycobacterium tuberculosis adenosine-5'-phosphosulfate reductase by liquid scintillation counting
In short: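 Purified enzyme; reduction of ³⁵S-APS to sulfite at 30 °C in 100 mM bis-tris propane pH 7.5, 5 mM DTT and 10 μM thioredoxin. Quenched with 2% charcoal containing 20 mM Na₂SO₃, then ³⁵S-sulfite in the supernatant counted by scintillation. k_obs taken at varied inhibitor levels with [³⁵S-APS] ≪ K1/2, fit to competitive inhibition (Ki taken as Kd). At least two independent experiments.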

[7] = Binding affinity to Mycobacterium tuberculosis adenosine-5'-phosphosulfate reductase assessed as S-sulfocysteine formation at pH 7.5 by single turnover method in absence of MgCl2
[8] = Binding affinity to Mycobacterium tuberculosis adenosine-5'-phosphosulfate reductase assessed as S-sulfocysteine formation at pH 7.5 by single turnover method in presence of 0.5 mM MgCl2
[9] = Binding affinity to Mycobacterium tuberculosis adenosine-5'-phosphosulfate reductase assessed as S-sulfocysteine formation at pH 7.5 by single turnover method in presence of 2 mM MgCl2
[10] = test system: Mycobacterium tuberculosis; test: Ratio of Kd for Mycobacterium tuberculosis adenosine-5'-phosphosulfate reductase in presence of 0.5 mM MgCl2 to Kd Mycobacterium tuberculosis adenosine-5'-phosphosulfate reductase in absence of MgCl2
[11] = test system: Mycobacterium tuberculosis; test: Ratio of Kd for Mycobacterium tuberculosis adenosine-5'-phosphosulfate reductase in presence of 2 mM MgCl2 to Kd Mycobacterium tuberculosis adenosine-5'-phosphosulfate reductase in absence of MgCl2
[12] = test system: Mycobacterium tuberculosis; test: Ratio of Kcat to Km of Mycobacterium tuberculosis adenosine-5'-phosphosulfate reductase; conditions: tested as the 35S-labelled form

Nc1ncnc2c1ncn2[C@@H]1O[C@H](CO)[C@@H](OP(=O)(O)O)[C@H]1O showed a Kd [1] of 3200 µM.
For O=P(O)(O)O [PHOSPHORIC ACID], the Kd [1] was 66000 µM.
In the case of Nc1ncnc2c1ncn2[C@@H]1O[C@H](COP(=O)(O)O)[C@@H](OP(=O)(O)O)[C@H]1O, the Kd [1] is reported as 770 µM.
Compound Nc1ncnc2c1ncn2[C@@H]1O[C@H](CO)[C@@H](O)[C@H]1O [ADENOSINE] has a Kd [1] of 3000 µM.
Work on Nc1[nH]cnc2ncnc1-2 [ADENINE] yielded a Kd [1] of no less than 90000 µM.
For Nc1ncnc2c1ncn2[C@@H]1O[C@H](COP(=O)(O)C(F)(F)P(=O)(O)O)[C@@H](O)[C@H]1O, the Kd [1] was 13 µM.
For Nc1ncnc2c1ncn2[C@@H]1O[C@H](COP(O)(O)=S)[C@@H](O)[C@H]1O, the Kd [1] was 3.3 µM, the pKa [2] was 7.7 and the pKa [3] was 7.7.
O=S(=O)(O)O [SULFURIC ACID] showed a Kd [1] of no less than 310000 µM.
With Nc1ncnc2c1ncn2[C@@H]1O[C@H](COP(=O)(O)OP(N)(=O)O)[C@@H](O)[C@H]1O the Kd [1] was 410 µM, the Kd [4] was 410 µM and the Kd [5] was 56.8 µM.
Nc1ncnc2c1ncn2[C@@H]1O[C@H](COP(=O)(O)CP(=O)(O)O)[C@@H](O)[C@H]1O [PHOSPHOMETHYLPHOSPHONIC ACID ADENOSYL ESTER] showed a Kd [1] of 27 µM.
Nc1ncnc2c1ncn2[C@@H]1O[C@H](COP(N)(=O)O)[C@@H](O)[C@H]1O gave a Kd [1] of 100 µM, a Kd [4] of 100 µM and a Kd [5] of 82 µM.
Nc1ncnc2c1ncn2[C@@H]1O[C@H](COP(=O)(O)O)[C@@H](O)[C@H]1O [ADENOSINE PHOSPHATE] gave a Kd [1] of 5.4 µM, a pKa [2] of 8.1 and a Kd [6] of 5.4 µM. For the same compound, the Kd [7] was 5.4 µM, the Kd [8] was 21 µM and the Kd [9] was 31 µM. It also gave a Ratio [10] of 5 and a Ratio [11] of 5.
Nc1ncnc2c1ncn2[C@@H]1O[C@H](COP(=O)(O)NP(=O)(O)O)[C@@H](O)[C@H]1O gave a Kd [1] of 260 µM, a Kd [4] of 257 µM and a Kd [5] of 110 µM.
In the case of Nc1ncnc2c1ncn2[C@@H]1O[C@H](COP(=O)(O)OS(=O)(=O)O)[C@@H](O)[C@H]1O, the Kd [1] is reported as 0.2 µM, the Ki [1] is reported as 200 nM and the kcat/Km [12] is reported as 2 ×10⁶ /M/s.
For Nc1ncnc2c1ncn2[C@@H]1O[C@H](COP(=O)(O)CS(=O)(=O)O)[C@@H](O)[C@H]1O, the Kd [1] was 700 µM.
Work on O[C@@H]1[C@H](O)[C@H](O)CO[C@H]1O [RIBOSE (PYRANOSE)] yielded a Kd [1] of 680000 µM.
Nc1ncnc2c1ncn2[C@@H]1O[C@H](COP(=O)(S)OP(=O)(O)O)[C@@H](O)[C@H]1O (stereo partly specified) showed a Kd [1] of 0.8 µM.
Work on O=P(O)(O)OC[C@H]1O[C@@H](O)[C@H](O)[C@@H]1O yielded a Kd [1] of 93 µM.
For Nc1ncnc2c1ncn2[C@@H]1O[C@H](COP(=O)(S)OS(=O)(=O)O)[C@@H](O)[C@H]1O (mixture of isomers), the Kd [1] was 43 µM.
Nc1ncnc2c1ncn2[C@@H]1O[C@H](COP(=O)(O)OP(=O)(O)S)[C@@H](O)[C@H]1O (stereo partly specified) showed a Kd [1] of 0.15 µM, a pKa [2] of 5.8 and a pKa [3] of 5.2.
With Nc1ncnc2c1ncn2[C@@H]1O[C@H](COP(=O)(O)OP(=O)(O)O)[C@@H](O)[C@H]1O [ADENOSINE DIPHOSPHATE] the Kd [1] was 4.3 µM, the pKa [2] was 6.4 and the Kd [7] was 4.3 µM. For the same compound, the Kd [8] was 7.3 µM, the Kd [9] was 20 µM and the Ratio [10] was 5. The Ratio [11] was 5.
